ChEMBL document CHEMBL3616436, “Synthesis, cytotoxicity and antimicrobial activity of thiourea derivatives incorporating 3-(trifluoromethyl)phenyl moiety” (Eur J Med Chem, 2015)
Converted amounts (≈) assume the structure as drawn. The source made the active and inactive calls. The rule behind the calls is not given here.

Tests used:
Poliovirus 1 = test: Antiviral activity against Poliovirus type 1 ATCC VR-1562 infected in African green monkey Vero 76 cells assessed as reduction of virus-plaque formation after 2 days by crystal violet staining; assay type: functional, organism-based; settings: Enterovirus C, ATCC VR-1562, Vero, 48 h
Staphylococcus aureus [1] = test: Antimicrobial activity against Staphylococcus aureus NCTC 4163 at 400 ug after 18 hrs by disc-diffusion method; assay type: functional; settings: NCTC 4163, 18 h, read-out: IZ
Procedure, shortened: (§1)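 Disc diffusion on Mueller-Hinton II agar per CLSI; 9 mm paper discs loaded with 400 µg compound from DMSO solution, dried, placed on agar; growth inhibition zone diameter read after 18 h at 35°C.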

Staphylococcus aureus [2] = test: Antimicrobial activity against Staphylococcus aureus ATCC 6538 at 400 ug after 18 hrs by disc-diffusion method; assay type: functional; settings: ATCC 6538, 18 h, read-out: IZ; procedure, shortened: as §1
[3] = tested on: Staphylococcus epidermidis; test: Antimicrobial activity against Staphylococcus epidermidis ATCC 12228 at 400 ug after 18 hrs by disc-diffusion method; assay type: functional; settings: ATCC 12228, 18 h, read-out: IZ; procedure, shortened: as §1
[4] = Cytotoxicity against bovine MDBK cells assessed as cell viability after 48 to 96 hrs by MTT assay; assay type: cell-based, Bos taurus; settings: cattle
Yellow fever virus = test: Antiviral activity against Yellow fever virus 17D infected in BHK cells assessed as protection against virus-induced cytopathogenicity after 3 to 4 days by MTT assay; assay type: functional, cell-based
Enterococcus hirae = test: Antimicrobial activity against Enterococcus hirae ATCC 10541 at 400 ug after 18 hrs by disc-diffusion method; assay type: functional; settings: for zone of inhibition at 400 µg/disc: ATCC 10541, 18 h, read-out: IZ; procedure, shortened: as §1
[5] = tested on: Staphylococcus epidermidis; test: Antimicrobial activity against Staphylococcus epidermidis ATCC 12228 after 18 hrs by twofold serial microdilution method; assay type: functional; settings: ATCC 12228, 18 h
[6] = Cytotoxicity against human MT4 cells; assay type: cell-based
Staphylococcus aureus [7] = test: Antimicrobial activity against Staphylococcus aureus ATCC 29213 at 400 ug after 18 hrs by disc-diffusion method; assay type: functional; settings: ATCC 29213, 18 h, read-out: IZ; procedure, shortened: as §1
[8] = tested on: Vesicular stomatitis virus; test: Antiviral activity against Vesicular stomatitis virus ATCC VR 1540 infected in African green monkey Vero 76 cells assessed as reduction of virus-plaque formation after 2 days by crystal violet staining; assay type: functional, organism-based; settings: ATCC VR 1540, Vero, 48 h
Staphylococcus aureus [9] = test: Antimicrobial activity against Staphylococcus aureus ATCC 29213 after 18 hrs by twofold serial microdilution method; assay type: functional; settings: ATCC 29213, 18 h
[10] = tested on: Mycobacterium tuberculosis; test: Antimycobacterial activity against Mycobacterium tuberculosis H37Rv ATCC 25618; assay type: functional
Procedure, shortened: (§2)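 Classical test-tube successive-dilution method in Youmans' modification of Proskauer and Beck liquid medium with 10% bovine serum. Inoculum came from 14-day cultures. DMSO stock was 10 mg/mL, diluted geometrically in medium. Tubes were incubated at 37 °C. Concentrations tested were 3.1, 6.2, 12.5, 25, 50 and 100 µg/ml. MIC is the minimum concentration inhibiting growth relative to compound-free tubes.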

Proteus vulgaris = test: Antimicrobial activity against Proteus vulgaris NCTC 4635 at 400 ug after 18 hrs by disc-diffusion method; assay type: functional; procedure, shortened: as §1
Bacillus cereus = test: Antimicrobial activity against Bacillus cereus ATCC 11778 at 400 ug after 18 hrs by disc-diffusion method; assay type: functional; settings: ATCC 11778, 18 h, read-out: IZ; procedure, shortened: as §1
[11] = tested on: Staphylococcus epidermidis; test: Antimicrobial activity against Staphylococcus epidermidis ATCC 35984 at 400 ug after 18 hrs by disc-diffusion method; assay type: functional; settings: ATCC 35984, 18 h, read-out: IZ; procedure, shortened: as §1
Micrococcus luteus [12] = test: Antimicrobial activity against Micrococcus luteus ATCC 9341 at 400 ug after 18 hrs by disc-diffusion method; assay type: functional; settings: ATCC 9341, 18 h, read-out: IZ; procedure, shortened: as §1
Staphylococcus aureus [13] = test: Antimicrobial activity against Staphylococcus aureus ATCC 6538 after 18 hrs by twofold serial microdilution method; assay type: functional; settings: ATCC 6538, 18 h
Micrococcus luteus [14] = test: Antimicrobial activity against Micrococcus luteus ATCC 10240 at 400 ug after 18 hrs by disc-diffusion method; assay type: functional; settings: ATCC 10240, 18 h, read-out: IZ; procedure, shortened: as §1
[15] = tested on: Human immunodeficiency virus 1; test: Antiviral activity against HIV1 3B infected in human MT4 cells assessed as protection against virus-induced cytopathogenicity by MTT assay; assay type: functional, organism-based; settings: Human immunodeficiency virus 1, 3B
Staphylococcus aureus [16] = test: Antimicrobial activity against Staphylococcus aureus NCTC 4163 after 18 hrs by twofold serial microdilution method; assay type: functional; settings: NCTC 4163, 18 h
[17] = Cytotoxicity against African green monkey Vero 76 cells assessed as cell viability after 48 to 96 hrs by crystal violet staining; assay type: cell-based; settings: chlorocebus sabaeus
Coxsackievirus B5 = test: Antiviral activity against Human coxsackievirus B5 ATCC VR-29 infected in African green monkey Vero 76 cells assessed as reduction of virus-plaque formation after 3 days by crystal violet staining; assay type: functional, organism-based; settings: Enterovirus B, ATCC VR-29, Vero, 72 h
Procedure, shortened: (§3)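 Plaque reduction: Vero-76 at 2x10^5 cells/well grown to confluent monolayers, infected 2 h at 50–100 PFU/well; after removing unadsorbed virus, overlay of D-MEM, 1% inactivated FBS, 0.75% methylcellulose with or without serial compound dilutions; 3 days at 37°C, fixed and stained with crystal violet in 50% ethanol, plaques counted; EC50 by linear regression.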

[18] = Cytotoxicity against BHK cells assessed as cell viability after 48 to 96 hrs by MTT assay; assay type: cell-based, Mesocricetus auratus; settings: hamster
[19] = tested on: Mycobacterium tuberculosis; test: Antimycobacterial activity against drug-sensitive Mycobacterium tuberculosis Spec. 192; assay type: functional; procedure, shortened: as §2
[20] = tested on: Mammalian orthoreovirus 1; test: Antiviral activity against Reovirus type-1 ATCC VR-214 infected in BHK cells assessed as protection against virus-induced cytopathogenicity after 3 to 4 days by MTT assay; assay type: functional, cell-based; settings: Mammalian orthoreovirus 1, ATCC VR-214, BHK
Procedure, shortened: (§4)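 Cells seeded in 96-well plates (BHK 5x10^4, MDBK 3x10^4 cells/well), grown overnight to confluence, infected at m.o.i. 0.01 (BHK for Reo-1, MDBK for BVDV); serial compound dilutions in maintenance medium with 0.5% inactivated FBS added after 1 h; viability by MTT after 3–4 days at 37°C; EC50 for 50% protection by linear regression.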

Human alphaherpesvirus 1 = test: Antiviral activity against Human herpesvirus 1 KOS ATCC VR-1493 infected in African green monkey Vero 76 cells assessed as reduction of virus-plaque formation after 3 days by crystal violet staining; assay type: functional, organism-based; settings: Human alphaherpesvirus 1, KOS ATCC VR1493, Vero, 72 h; procedure, shortened: as §3
Staphylococcus aureus [21] = test: Antimicrobial activity against Staphylococcus aureus ATCC 25923 after 18 hrs by twofold serial microdilution method; assay type: functional; settings: ATCC 25923, 18 h
Vaccinia virus = test: Antiviral activity against Human Vaccinia virus ATCC VR-1549 infected in African green monkey Vero 76 cells assessed as reduction of virus-plaque formation after 3 days by crystal violet staining; assay type: functional, organism-based; settings: Orthopoxvirus vaccinia, ATCC VR-1549, Vero, 72 h
Bacillus subtilis = test: Antimicrobial activity against Bacillus subtilis ATCC 6633 at 400 ug after 18 hrs by disc-diffusion method; assay type: functional; settings: ATCC 6633, 18 h, read-out: IZ; procedure, shortened: as §1
Enterococcus faecalis = test: Antimicrobial activity against Enterococcus faecalis ATCC 29212 at 400 ug after 18 hrs by disc-diffusion method; assay type: functional; procedure, shortened: as §1
[22] = tested on: Staphylococcus epidermidis; test: Antimicrobial activity against Staphylococcus epidermidis ATCC 35984 after 18 hrs by twofold serial microdilution method; assay type: functional; settings: ATCC 35984, 18 h
Staphylococcus aureus [23] = test: Antimicrobial activity against Staphylococcus aureus ATCC 25923 at 400 ug after 18 hrs by disc-diffusion method; assay type: functional; settings: ATCC 25923, 18 h, read-out: IZ; procedure, shortened: as §1
[24] = Antiviral activity against Bovine viral diarrhea virus 1-NADL ATCC VR-534 infected in MDBK cells assessed as protection against virus-induced cytopathogenicity after 3 to 4 days by MTT assay; assay type: functional, cell-based; settings: Bovine viral diarrhea virus isolates and strains, ATCC VR-534, MDBK; procedure, shortened: as §4

Row | Structure (SMILES) | EC50 (Poliovirus 1) [µM] | zone of inhibition at 400 µg/disc (Staphylococcus aureus [1]) [mm] | zone of inhibition at 400 µg/disc (Staphylococcus aureus [2]) [mm] | zone of inhibition at 400 µg/disc [3] [mm] | CC50 [4] [µM] | EC50 (Yellow fever virus) [µM] | MIC [5] [µg/mL] | CC50 [6] [µM] | zone of inhibition at 400 µg/disc (Staphylococcus aureus [7]) [mm] | EC50 [8] [µM] | MIC (Staphylococcus aureus [9]) [µg/mL] | MIC [10] [µg/mL] | inhibition zone (IZ) (Proteus vulgaris) | zone of inhibition at 400 µg/disc (Bacillus cereus) [mm] | zone of inhibition at 400 µg/disc [11] [mm] | zone of inhibition at 400 µg/disc (Micrococcus luteus [12]) [mm] | MIC (Staphylococcus aureus [13]) [µg/mL] | zone of inhibition at 400 µg/disc (Micrococcus luteus [14]) [mm] | EC50 [15] [µM] | MIC (Staphylococcus aureus [16]) [µg/mL] | further results
1 | C=C(C)CNC(=S)Nc1cccc(C(F)(F)F)c1 | > 100 | 20 | 18 | 17 | > 100 | > 100 | 64 (≈ 233 µM) | 43 | 17 | > 100 | 64 (≈ 233 µM) | > 100 | inactive | 16 | 13 | 20 | 64 (≈ 233 µM) | 16 | > 43 | 64 (≈ 233 µM) | inhibition zone (IZ) (Enterococcus hirae): inactive; CC50 [17]: > 100 µM; EC50 (Coxsackievirus B5): > 100 µM; CC50 [18]: > 100 µM; MIC [19]: 100 µg/mL (≈ 365 µM); EC50 [20]: > 100 µM; EC50 (Human alphaherpesvirus 1): > 100 µM; MIC (Staphylococcus aureus [21]): 64 µg/mL (≈ 233 µM); EC50 (Vaccinia virus): > 100 µM; zone of inhibition at 400 µg/disc (Bacillus subtilis): 16 mm; inhibition zone (IZ) (Enterococcus faecalis): inactive; MIC [22]: 64 µg/mL (≈ 233 µM); zone of inhibition at 400 µg/disc (Staphylococcus aureus [23]): 18 mm; EC50 [24]: > 100 µM
2 | FC(F)(F)c1cccc(NC(=S)NCc2ccco2)c1 | > 50 | 14 | 14 | 12 | > 100 | > 48 | 256 (≈ 852 µM) | 43 | 19 | > 50 | 256 (≈ 852 µM) | > 100 | inactive | 13 | 13 | 13 | 256 (≈ 852 µM) | 13 | > 43 | 256 (≈ 852 µM) | zone of inhibition at 400 µg/disc (Enterococcus hirae): 13 mm; CC50 [17]: 50 µM; EC50 (Coxsackievirus B5): > 50 µM; CC50 [18]: 48 µM; MIC [19]: > 100 µg/mL; EC50 [20]: > 48 µM; EC50 (Human alphaherpesvirus 1): > 50 µM; MIC (Staphylococcus aureus [21]): 256 µg/mL (≈ 852 µM); EC50 (Vaccinia virus): > 50 µM; zone of inhibition at 400 µg/disc (Bacillus subtilis): 15 mm; zone of inhibition at 400 µg/disc (Enterococcus faecalis; ATCC 29212, 18 h, read-out: IZ): 0 mm; MIC [22]: 512 µg/mL (≈ 1700 µM); zone of inhibition at 400 µg/disc (Staphylococcus aureus [23]): 14 mm; EC50 [24]: > 100 µM
3 | CCNC(=S)Nc1cccc(C(F)(F)F)c1 | > 100 | 14 | 14 | 14 | > 100 | > 100 | 256 (≈ 1030 µM) | > 100 | 19 | > 100 | 256 (≈ 1030 µM) | > 100 | inactive | 15 | 13 | 13 | 256 (≈ 1030 µM) | 13 | > 100 | 256 (≈ 1030 µM) | zone of inhibition at 400 µg/disc (Enterococcus hirae): 13 mm; CC50 [17]: > 100 µM; EC50 (Coxsackievirus B5): > 100 µM; CC50 [18]: > 100 µM; MIC [19]: > 100 µg/mL; EC50 [20]: > 100 µM; EC50 (Human alphaherpesvirus 1): > 100 µM; MIC (Staphylococcus aureus [21]): 128 µg/mL (≈ 516 µM); EC50 (Vaccinia virus): > 100 µM; zone of inhibition at 400 µg/disc (Bacillus subtilis): 15 mm; inhibition zone (IZ) (Enterococcus faecalis): inactive; MIC [22]: 512 µg/mL (≈ 2060 µM); zone of inhibition at 400 µg/disc (Staphylococcus aureus [23]): 15 mm; EC50 [24]: > 100 µM
